Laboratory results: ChEMBL document CHEMBL1124280, “Synthesis and biological evaluation of isomeric dinucleoside monophosphates and monomethylphosphonates of 9-beta-D-arabinofuranosyladenine and related analogues” (1988)
In brackets after ≈: the same amount, converted by molar mass.

Experiments:
Type in all cases: functional
HeLa [1] = assay: Minimum inhibitory concentration against vaccinia virus in aneuploid (Hela) human cells
FM3A = assay: Inhibitory effect on proliferation of Murine mammary Carcinoma (FM3A); details: Mus musculus, read-out: ID50 (the source's name)
Oryctolagus cuniculus [2] = species: Oryctolagus cuniculus; assay: Antiviral activity in primary rabbit kidney cell cultures against Herpes simplex virus type 2 Strain Lyons
Oryctolagus cuniculus [3] = species: Oryctolagus cuniculus; assay: Minimum cytotoxic concentration against herpes simplex virus in primary rabbit kidney cell cultures
Summary of the method: (§1)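 Uninfected confluent monolayers (rabbit kidney, HeLa, Vero or E6SM) were incubated with compound for the same time as the antiviral assay. The value is the lowest concentration (µg/mL) that causes a microscopically detectable change in normal cell morphology.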

[4] = Inhibitory effect on proliferation of Human T-Lymphoblast (Molt/4F) cells; details: read-out: ID50 (the source's name)
Oryctolagus cuniculus [5] = species: Oryctolagus cuniculus; assay: Antiviral activity in primary rabbit kidney cell cultures against vaccinia virus
Oryctolagus cuniculus [6] = species: Oryctolagus cuniculus; assay: Antiviral activity in primary rabbit kidney cell cultures against Herpes Simplex virus type 1 (KOS strain)
Homo sapiens [7] = species: Homo sapiens; assay: Minimum inhibitory concentration against vaccinia virus in diploid (E6SM) human cell culture
Oryctolagus cuniculus [8] = species: Oryctolagus cuniculus; assay: Antiviral activity in primary rabbit kidney cell cultures against Herpes Simplex virus type 1 (TK-strain B2006)
Homo sapiens [9] = species: Homo sapiens; assay: Minimum cytotoxic concentration in diploid (E6SM) human cell culture; summary of the method: as §1
Oryctolagus cuniculus [10] = species: Oryctolagus cuniculus; assay: Antiviral activity in primary rabbit kidney cell cultures against Herpes simplex virus type 2 Strain 196
Vero [11] = assay: Minimum inhibitory concentration against vaccinia virus in vero cells of African green monkey kidney; details: Chlorocebus sabaeus
Vero [12] = assay: Minimum cytotoxic concentration in vero cells of African green monkey kidney; details: Chlorocebus sabaeus; summary of the method: as §1
Oryctolagus cuniculus [13] = species: Oryctolagus cuniculus; assay: Antiviral activity in primary rabbit kidney cell cultures against Herpes simplex virus type 2 Strain G
Oryctolagus cuniculus [14] = species: Oryctolagus cuniculus; assay: Antiviral activity in primary rabbit kidney cell cultures against vesicular stomatitis virus
Oryctolagus cuniculus [15] = species: Oryctolagus cuniculus; assay: Antiviral activity in primary rabbit kidney cell cultures against Herpes Simplex virus type 1 (McIntyre strain)
L1210 = assay: Inhibitory effect on Proliferation of Murine Leukemia (L1210); details: Mus musculus, read-out: ID50 (the source's name)
Oryctolagus cuniculus [16] = species: Oryctolagus cuniculus; assay: Antiviral activity in primary rabbit kidney cell cultures against Herpes Simplex virus type 1 (TK-strain VMW I837)
Homo sapiens [17] = species: Homo sapiens; assay: Inhibitory effect on proliferation of Human B-Lymphoblast (Raji); details: read-out: ID50 (the source's name)
Oryctolagus cuniculus [18] = species: Oryctolagus cuniculus; assay: Antiviral activity in primary rabbit kidney cell cultures against Herpes Simplex virus type 1 (Fstrain)
HeLa [19] = assay: Minimum cytotoxic concentration against vaccinia virus in aneuploid (Hela) human cells; summary of the method: as §1

SMILES	MIC (HeLa [1])	IC50 (FM3A)	MIC (Oryctolagus cuniculus [2])	MCC (Oryctolagus cuniculus [3])	IC50 [4]	MIC (Oryctolagus cuniculus [5])	MIC (Oryctolagus cuniculus [6])	MIC (Homo sapiens [7])	MIC (Oryctolagus cuniculus [8])	MCC (Homo sapiens [9])	MIC (Oryctolagus cuniculus [10])	MIC (Vero [11])	MCC (Vero [12])	MIC (Oryctolagus cuniculus [13])	MIC (Oryctolagus cuniculus [14])	MIC (Oryctolagus cuniculus [15])	IC50 (L1210)	MIC (Oryctolagus cuniculus [16])	IC50 (Homo sapiens [17])	MIC (Oryctolagus cuniculus [18])	other results
Nc1ncnc2c1ncn2C1O[C@H](CO)C(OP(=O)([O-])OC[C@H]2OC(n3cnc4c(N)ncnc43)[C@@H](O)[C@@H]2O)[C@@H]1O.[Na+] (stereo partly drawn)	20 µg/mL	22.4 µg/mL	2 µg/mL	> 200 µg/mL	13.6 µg/mL	0.2 µg/mL	20 µg/mL	2 µg/mL	20 µg/mL	> 400 µg/mL	7 µg/mL	20 µg/mL	> 400 µg/mL	7 µg/mL	> 100 µg/mL	10 µg/mL	22.2 µg/mL	20 µg/mL	30 µg/mL	10 µg/mL	MCC (HeLa [19]): ≥ 200 µg/mL
Nc1ncnc2c1ncn2C1O[C@H](CO)[C@@H](OP(=O)([O-])OC[C@H]2OC(n3cnc4c(N)ncnc43)[C@H](O)[C@H]2O)[C@@H]1O.[Na+] (stereo partly drawn)	20 µg/mL	20.4 µg/mL	2 µg/mL	100 µg/mL	23.3 µg/mL	2 µg/mL	20 µg/mL	10 µg/mL	20 µg/mL	≥ 400 µg/mL	20 µg/mL	20 µg/mL	> 40 µg/mL	7 µg/mL	> 40 µg/mL	7 µg/mL	10 µg/mL	20 µg/mL	32.3 µg/mL	10 µg/mL	MCC (HeLa [19]): 100 µg/mL
Nc1ncnc2c1ncn2[C@@H]1O[C@H](CO)[C@@H](O)[C@@H]1O [VIDARABINE]	20 µg/mL (≈ 74.8 µM)	21.1 µg/mL (≈ 79 µM)	7 µg/mL (≈ 26.2 µM)	> 100 µg/mL	16.7 µg/mL (≈ 62.5 µM)	2 µg/mL (≈ 7.48 µM)	20 µg/mL (≈ 74.8 µM)	7 µg/mL (≈ 26.2 µM)	20 µg/mL (≈ 74.8 µM)	> 400 µg/mL	20 µg/mL (≈ 74.8 µM)	70 µg/mL (≈ 262 µM)	≥ 400 µg/mL	7 µg/mL (≈ 26.2 µM)	20 µg/mL (≈ 74.8 µM)	10 µg/mL (≈ 37.4 µM)	21 µg/mL (≈ 78.6 µM)	20 µg/mL (≈ 74.8 µM)	25.9 µg/mL (≈ 96.9 µM)	7 µg/mL (≈ 26.2 µM)	MCC (HeLa [19]): > 200 µg/mL
